In PMC5343109 (Acta Pharmaceutica Sinica. B, 2016):
“And” between values parts separate entries of the source, which are not always exact repeats. Identical values can stand only once. Marks after values point to notes of the source that are not given here.

What was measured:
[1] = DPPH free radical scavenging antioxidant assay; details: 517 nm, 1 mmol/L concentration
p38α MAPK = p38α MAPK (Homo sapiens, UniProt Q16539); assay: p38α MAPK assay; assay type: biochemical
[2] = system: carrageenan-induced rat paw edema; assay: carrageenan-induced rat paw edema anti-inflammatory activity; assay type: in vivo, albino rats of Wistar strain; details: for inhibition in vivo at 10 mg/kg: Rattus norvegicus, po, 4 h, read-out: Inhibition (anti-inflammatory activity), rat, oral dose 10 mg/kg body weight, after 4h; for Inhibition (anti-inflammatory activity) / Increase in paw edema / Activity relative to diclofenac sodium: rat; for Inhibition (anti-inflammatory activity) / Increase in paw edema: oral dose 10 mg/kg body weight; for Inhibition (anti-inflammatory activity): after 4h, 10 mg/kg; for Increase in paw edema: mean±SEM, n=6; for Activity relative to diclofenac sodium: oral dose 10 mg/kg, diclofenac sodium = 100
Method in brief: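 Wistar rats of either sex, 180–200 g, kept at 25 ± 2 °C, 50 ± 5% relative humidity and a 12 h light/dark cycle, with free food and water until testing. Paw edema after carrageenan was measured by digital plethysmometer. Six animals per group. Groups were compared by Student's t-test, with P < 0.05 taken as significant.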

[3] = system: gastric mucosa (ulcerogenic potential); assay: ulcerogenic test; assay type: in vivo; details: rats, oral dose of 30 mg/kg, mean±SEM, n=6
gastric mucosal tissue = assay: lipid peroxidation in the gastric mucosa; assay type: in vivo; details: rats, mean±SEM
TNF-α = assay: LPS-induced TNF-α production inhibition in mice; assay type: in vivo, mice (BALB/c); details: for TNF-α inhibition: LPS-induced TNF-α production in mice, plasma ELISA, mean±SEM, n=6; for ID50: LPS-induced TNF-α release in mice

p38α MAPK, sequence (Q16539 whole entry): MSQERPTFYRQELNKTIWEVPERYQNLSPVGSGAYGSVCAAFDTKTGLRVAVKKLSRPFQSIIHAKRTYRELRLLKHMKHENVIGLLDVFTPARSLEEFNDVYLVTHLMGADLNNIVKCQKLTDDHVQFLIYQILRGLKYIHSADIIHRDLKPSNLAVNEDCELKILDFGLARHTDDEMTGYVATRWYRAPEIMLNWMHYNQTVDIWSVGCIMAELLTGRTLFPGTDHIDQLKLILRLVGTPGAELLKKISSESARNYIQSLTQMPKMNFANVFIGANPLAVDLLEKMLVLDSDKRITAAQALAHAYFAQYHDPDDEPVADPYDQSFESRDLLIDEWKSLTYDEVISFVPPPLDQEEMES

IC50 (p38α MAPK) [nM]	Lipid peroxidation (gastric mucosal tissue; n=6)	Lipid peroxidation (gastric mucosal tissue; n=6, listed as diclofenac sodium) [nmol MDA/100 mg tissue]	SMILES	percentage antioxidant activity [1]	inhibition in vivo at 10 mg/kg [2] [%]	Inhibition (anti-inflammatory activity) [2]	Increase in paw edema [2] [mL]	Activity relative to diclofenac sodium [2]	Severity index [3]	TNF-α inhibition (TNF-α)	ID50 (TNF-α)
			COc1ccc(O)c(C(C)(C)C)c1 [BHA, butylated hydroxy anisole, reference compound]	71.53%							
39 ± 40	5.47±0.44 ^b nmol MDA/100 mg tissue		NC(=O)Nc1ccc(-c2cc(-c3ccc(OCc4ccccc4)cc3)n(-c3ccccc3Cl)n2)cc1 [Compound 3a, 1-[4-[5-(4-(Benzyloxy)phenyl)-1-(2-chlorophenyl)-1H-pyrazol-3-yl]phenyl]urea]		76.2	76.19 ^b %	0.40 ± 0.08	93.23	0.67±0.25 ^b	60.87±2.65 ^b %	19.98 mg/kg
	5.19±0.48 ^b nmol MDA/100 mg tissue		NC(=O)Nc1ccc(-c2cc(-c3ccc(OCc4ccccc4)cc3)n(-c3cccc(Cl)c3)n2)cc1 [Compound 3b, 1-[4-[5-(4-(Benzyloxy)phenyl)-1-(3-chlorophenyl)-1H-pyrazol-3-yl]phenyl]urea]		78.1	78.06 ^b %	0.37 ± 0.20	95.52		62.45±0.07 ^b %	11.32 mg/kg and 11.32 ^b mg/kg
	5.12±0.55 ^b nmol MDA/100 mg tissue		NC(=O)Nc1ccc(-c2cc(-c3ccc(OCc4ccccc4)cc3)n(-c3ccc(Cl)cc3)n2)cc1 [Compound 3c, 1-[4-[5-(4-(Benzyloxy)phenyl)-1-(4-chlorophenyl)-1H-pyrazol-3-yl]phenyl]urea]	75.06%	80.9	80.93 ^b %	0.32 ± 0.06	99.03		62.56±0.24%	9.67 mg/kg and 9.67 ^b mg/kg
79			NC(=O)Nc1ccc(-c2cc(-c3ccc(OCc4ccccc4)cc3)n(-c3ccc(Cl)c(Cl)c3)n2)cc1 [Compound 3d, 1-[4-[5-(4-(Benzyloxy)phenyl)-1-(3,4-dichlorophenyl)-1H-pyrazol-3-yl]phenyl]urea]		62.2		0.64 ± 0.05	76.17	1.08±0.37 ^b	52.60±2.16%	
48 ± 10	6.08±0.15 nmol MDA/100 mg tissue		NC(=O)Nc1ccc(-c2cc(-c3ccc(OCc4ccccc4)cc3)n(-c3ccc(F)cc3)n2)cc1 [Compound 3e, 1-[4-[5-(4-(benzyloxy)phenyl)-1-(4-fluorophenyl)-1H-pyrazol-3-yl]phenyl]urea]		72.3		0.47 ± 0.16	88.50	0.83±0.22	57.34±3.05%	
110 ± 170			NC(=O)Nc1ccc(-c2cc(-c3ccc(OCc4ccccc4)cc3)n(-c3ccc(F)c(Cl)c3)n2)cc1 [Compound 3f, 1-[4-[5-(4-(Benzyloxy)phenyl)-1-(3-chloro-4-fluorophenyl)-1H-pyrazol-3-yl]phenyl] urea]								
	6.02±0.17 ^a nmol MDA/100 mg tissue		NC(=O)Nc1ccc(-c2cc(-c3ccc(OCc4ccccc4)cc3)n(-c3ccc(Br)cc3)n2)cc1 [Compound 3g, 1-[4-[5-(4-(Benzyloxy)phenyl)-1-(4-bromophenyl)-1H-pyrazol-3-yl]phenyl]urea]		74	74.01 ^b %	0.44 ± 0.06	90.56	0.75±0.27	58.13±0.28%	
67			NC(=O)Nc1ccc(-c2cc(-c3ccc(OCc4ccccc4)cc3)n(-c3ccc([N+](=O)[O-])cc3)n2)cc1 [Compound 3h, 1-[4-[5-(4-(Benzyloxy)phenyl)-1-(4-nitrophenyl)-1H-pyrazol-3-yl]phenyl]urea]		68.4		0.53 ± 0.12	83.67	0.91±0.20	52.76±2.08%	
112 ± 40			NC(=O)Nc1ccc(-c2cc(-c3ccc(OCc4ccccc4)cc3)n(-c3ccc([N+](=O)[O-])cc3[N+](=O)[O-])n2)cc1 [Compound 3i, 1-[4-[5-(4-(Benzyloxy)phenyl)-1-(2,4-dinitrophenyl)-1H-pyrazol-3-yl]phenyl]urea]								
123			Cc1ccccc1-n1nc(-c2ccc(NC(N)=O)cc2)cc1-c1ccc(OCc2ccccc2)cc1 [Compound 3j, 1-[4-[5-(4-(Benzyloxy)phenyl)-1-(2-methylphenyl)-1H-pyrazol-3-yl]phenyl]urea]	did not exhibit any significant antioxidant activity							
210 ± 110			Cc1cccc(-n2nc(-c3ccc(NC(N)=O)cc3)cc2-c2ccc(OCc3ccccc3)cc2)c1 [Compound 3k, 1-[4-[5-(4-(Benzyloxy)phenyl)-1-(3-methylphenyl)-1H-pyrazol-3-yl]phenyl]urea]								
169 ± 70			Cc1ccc(-n2nc(-c3ccc(NC(N)=O)cc3)cc2-c2ccc(OCc3ccccc3)cc2)cc1 [Compound 3l, 1-[4-[5-(4-(Benzyloxy)phenyl)-1-(4-methylphenyl)-1H-pyrazol-3-yl]phenyl]urea]								
270			Cc1cccc(C)c1-n1nc(-c2ccc(NC(N)=O)cc2)cc1-c1ccc(OCc2ccccc2)cc1 [Compound 3m, 1-[4-[5-(4-(Benzyloxy)phenyl)-1-(2,6-dimethylphenyl)-1H-pyrazol-3-yl]phenyl]urea]								
206 ± 370			COc1ccccc1-n1nc(-c2ccc(NC(N)=O)cc2)cc1-c1ccc(OCc2ccccc2)cc1 [Compound 3n, 1-[4-[5-(4-(Benzyloxy)phenyl)-1-(2-methoxyphenyl)-1H-pyrazol-3-yl]phenyl]urea]	did not exhibit any significant antioxidant activity							
170			COc1ccc(-n2nc(-c3ccc(NC(N)=O)cc3)cc2-c2ccc(OCc3ccccc3)cc2)cc1 [Compound 3o, 1-[4-[5-(4-(Benzyloxy)phenyl)-1-(4-methoxyphenyl)-1H-pyrazol-3-yl]phenyl]urea]	did not exhibit any significant antioxidant activity							
	6.52±0.42 nmol MDA/100 mg tissue	6.52 ± 0.42	O=C(O)Cc1ccccc1Nc1c(Cl)cccc1Cl [Diclofenac sodium, diclofenac sodium, reference compound]		81.6		0.31 ± 0.13	100	1.83±0.27		
			C[S+]([O-])c1ccc(-c2nc(-c3ccncc3)c(-c3ccc(F)cc3)[nH]2)cc1 (stereo not shown) [SB 203580, reference compound]							52.11±1.08 ^b %	28.40 mg/kg and 28.40 ^b mg/kg
